Key:
[1] = Cell viability under diverse cell treatments; type: cell-based
IκBα = test: γ-tri-DAP-induced expression of NF-κB target gene IκBα; type: cell-based
[2] = system: NF-κB, MAPK and Akt signalings; test: γ-tri-DAP-dependent signaling; type: cell-based
TLR1, 2, 4, 5, 6 and 8 = test: THP.1 macrophage NF-κB/AP-1-inducible SEAP reporter, TLR agonists; type: cell-based, Human; settings: 5 μM compound, 24 h, PMA-differentiated THP.1
In short: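 PMA-differentiated THP.1 cells carrying NF-κB-driven SEAP were cultured ± 5 μM test compound with TLR inducers: 0.5 μg/ml Pam3CSK4, heat-killed Listeria monocytogenes (HKLM), 1 μg/ml FSL-1, 0.5 μg/ml LPS, 0.5 μg/ml flagellin or 1 μg/ml ssRNA40. Supernatant SEAP was measured after 24 h, as % of inducer alone. Mean ± SEM, n=2.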

[3] = system: non-canonical NF-κB activation induced by BAFF; test: 697 pre-B leukemia cells NF-κB-luciferase reporter, BAFF; type: cell-based; settings: 697 cells, 10 μM compound, 100 ng/ml BAFF, 24h
In short: (§1)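 697 cells stably carrying an NF-κB-luciferase reporter were cultured with or without 10 μM test compound plus inducer: 100 ng/ml BAFF or 5 μM ODN2006 as TLR9 ligand. Luciferase activity was read 24 h later. Mean ± SD, n=3.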

TLR9 = target: T1, TLR9 (Homo sapiens, UniProt Q9NR96); test: 697 pre-B leukemia cells NF-κB-luciferase reporter, CpG DNA; type: cell-based; settings: 697 cells, 10 μM compound, 5 μM ODN2006, 24h
T1 sequence (Q9NR96 26-1032): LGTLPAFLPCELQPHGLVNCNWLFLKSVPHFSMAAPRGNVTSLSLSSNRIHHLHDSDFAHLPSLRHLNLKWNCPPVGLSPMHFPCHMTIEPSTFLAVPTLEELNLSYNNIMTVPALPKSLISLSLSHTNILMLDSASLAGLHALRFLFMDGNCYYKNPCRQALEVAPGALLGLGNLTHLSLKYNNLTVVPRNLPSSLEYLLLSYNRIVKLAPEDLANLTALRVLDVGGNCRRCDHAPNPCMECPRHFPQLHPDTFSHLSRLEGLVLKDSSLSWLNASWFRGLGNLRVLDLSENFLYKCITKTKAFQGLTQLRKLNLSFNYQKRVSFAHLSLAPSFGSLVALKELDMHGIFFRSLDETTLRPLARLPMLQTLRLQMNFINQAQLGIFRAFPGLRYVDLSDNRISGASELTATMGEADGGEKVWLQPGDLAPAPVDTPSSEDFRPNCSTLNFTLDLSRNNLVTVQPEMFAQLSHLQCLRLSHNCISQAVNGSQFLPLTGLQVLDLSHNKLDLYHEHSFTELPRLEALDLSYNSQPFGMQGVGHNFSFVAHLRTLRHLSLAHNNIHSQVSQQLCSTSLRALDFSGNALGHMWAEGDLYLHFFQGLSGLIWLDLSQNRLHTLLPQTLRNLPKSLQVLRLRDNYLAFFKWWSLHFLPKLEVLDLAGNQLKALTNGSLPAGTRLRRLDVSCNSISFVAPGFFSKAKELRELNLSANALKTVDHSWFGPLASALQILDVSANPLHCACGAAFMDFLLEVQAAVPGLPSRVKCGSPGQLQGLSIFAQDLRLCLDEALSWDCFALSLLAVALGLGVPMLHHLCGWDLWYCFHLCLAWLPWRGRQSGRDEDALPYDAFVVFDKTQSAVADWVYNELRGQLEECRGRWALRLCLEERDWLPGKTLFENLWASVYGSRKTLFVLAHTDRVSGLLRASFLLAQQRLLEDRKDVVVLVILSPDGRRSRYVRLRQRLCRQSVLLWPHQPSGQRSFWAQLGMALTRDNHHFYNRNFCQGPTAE
In short: as §1

RIG-I/MDA-5, IRF3 = test: HEK293T ISRE-driven luciferase reporter, other interferon response stimuli; type: cell-based; settings: 5 μM compound; poly(I:C), poly(dA:dT), Sendai virus
In short: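 HEK293T cells stably expressing an ISRE-driven luciferase reporter were cultured ± 5 μM test compound with 1 μg/ml poly(I:C) (LyoVec lipid transfection), 1 μg/ml poly(dA:dT) (LyoVec) or Sendai virus. Luciferase was measured after 24 h. Mean ± SD, n=4.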

inflammasomes = test: IL-1β secretion induced by inflammasome activators; type: cell-based; settings: 5 μM compound; MSU, poly(dA:dT), LPS plus ATP, S. typhimurium
In short: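 RAW264.7 macrophages were treated with 5 μM test compound, with LPS pre-treatment to induce pro-IL-1β synthesis. Supernatants were taken at 2 h (Salmonella) or 4 h (others). IL-1β by ELISA. Mean ± SD, n=3.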

NOD1 signaling = test: Gene transfection experiments in HEK 293T-NF-κB-luciferase cells; type: cell-based
In short: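 HEK293T NF-κB-luciferase cells were transfected with NOD1, RIP2, XIAP or GFP plasmids in various combinations. After 24 h, cells were cultured ± 3.5 μg/ml γ-tri-DAP, ± 10 μM test compound, or both, for 24 h. Luciferase was normalised to GFP-transfected cells (100%). Mean ± SD, n=4.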

Bcl-XL and Bid = test: Ni/NTA pull-down of purified His6-tagged control proteins; settings: purified protein, 20 μM compound
In short: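 Purified His6-Bcl-XL or His6-Bid (≈0.4 ug) was pre-incubated 60 min with 20 μM test compound, with DMSO as control. Ni-NTA agarose beads were added and incubated overnight at 4°C. Pulled-down protein was immunoblotted with anti-His antibody. Bands were quantified relative to the DMSO control.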

NOD2 = NOD2 (Homo sapiens, UniProt Q9HC29); test: Subcellular fractionation of MCF-7 cells stably expressing epitope-tagged NOD2; type: cell-based; settings: MCF-7 cells expressing NOD2
Chain of NOD2 (Q9HC29 whole entry): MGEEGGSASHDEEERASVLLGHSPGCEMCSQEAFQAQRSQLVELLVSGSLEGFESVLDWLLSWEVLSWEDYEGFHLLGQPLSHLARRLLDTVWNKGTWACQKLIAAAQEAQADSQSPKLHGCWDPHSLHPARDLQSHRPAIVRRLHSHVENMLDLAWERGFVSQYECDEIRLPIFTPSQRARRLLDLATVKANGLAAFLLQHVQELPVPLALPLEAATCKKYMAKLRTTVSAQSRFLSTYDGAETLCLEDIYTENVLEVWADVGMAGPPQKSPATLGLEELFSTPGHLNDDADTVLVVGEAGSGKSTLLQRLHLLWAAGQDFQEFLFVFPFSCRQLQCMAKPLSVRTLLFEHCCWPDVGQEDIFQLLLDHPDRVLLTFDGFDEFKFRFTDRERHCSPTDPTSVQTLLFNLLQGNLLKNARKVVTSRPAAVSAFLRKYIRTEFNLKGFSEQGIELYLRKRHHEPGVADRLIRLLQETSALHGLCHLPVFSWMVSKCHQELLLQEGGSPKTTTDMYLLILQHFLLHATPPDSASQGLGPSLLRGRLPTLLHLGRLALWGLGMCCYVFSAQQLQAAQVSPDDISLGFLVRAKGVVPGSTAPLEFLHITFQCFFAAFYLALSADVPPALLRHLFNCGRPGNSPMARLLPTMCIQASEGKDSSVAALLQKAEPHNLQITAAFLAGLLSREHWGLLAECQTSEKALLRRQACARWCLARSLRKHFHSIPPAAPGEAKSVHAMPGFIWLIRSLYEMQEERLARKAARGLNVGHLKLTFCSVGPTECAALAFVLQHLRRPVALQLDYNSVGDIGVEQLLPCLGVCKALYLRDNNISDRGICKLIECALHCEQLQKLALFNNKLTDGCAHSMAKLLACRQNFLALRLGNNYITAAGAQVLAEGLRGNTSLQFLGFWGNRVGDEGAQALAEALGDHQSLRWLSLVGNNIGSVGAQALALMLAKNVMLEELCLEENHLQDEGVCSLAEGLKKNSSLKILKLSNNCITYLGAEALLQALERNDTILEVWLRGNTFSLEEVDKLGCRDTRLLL

Structure (SMILES): Cc1ccc(S(=O)(=O)n2c(N)nc3ccccc32)cc1 [CID-1088438]
- Cell viability [1]: not affected
- γ-tri-DAP-induced expression of IκBα at the mRNA level (IκBα): inhibited
- Akt survival pathway [2]: without affecting
- γ-tri-DAP-dependent activation of MAPK (p38 phosphorylation) [2]: inhibits
- γ-tri-DAP-dependent activation of NF-κB (IκBα phosphorylation and degradation) [2]: inhibits
- NF-κB-inducible SEAP activity induced by TLR agonists (TLR1, 2, 4, 5, 6 and 8): No inhibitory effects
- non-canonical NF-κB activation induced by BAFF [3]: not inhibited
- NF-κB activity induced by TLR9 ligand CpG DNA (TLR9): did not inhibit
- ISRE-driven reporter gene activity induced by other interferon response stimuli (RIG-I/MDA-5, IRF3): no inhibition
- IL-1β secretion induced by various inflammasome activators (inflammasomes): did not inhibit
- site of action in NOD1 signaling (NOD1, RIP2, XIAP transfection) (NOD1 signaling; 10 μM compound, 24 hrs): targets NOD1 signaling upstream of RIP2
- impact in cells over-expressing IKKγ/NEMO, MYD88, FLIP, CARD6, APAF1 or NLRC4 (NOD1 signaling; data not shown): No significant impact
- binding of His6-tagged control proteins Bcl-XL and Bid to Ni/NTA (Bcl-XL and Bid): without affecting
- NOD2 compartmentalization (NOD2): No changes

Source: PMC3152441 (Chemistry & biology, 2011)
